PubChem BioAssay AID449761 (Broad Institute, 2010)
Inconclusive results are not listed. Calls of active or inactive are those of the source.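 How the source made its calls: active means compounds raising caspase signal with fitted AC50 no more than tenfold above the top tested dose; inconclusive means flat curve at 30 to 70% activity, or unusable fit; inactive means the rest.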

test system: MEF WT non-primed, caspase-Glo luminescence, 3 h; test: caspase activity of non-primed cells – cell-based, caspase-Glo luminescence, 3 h, counter-screen for Bcl2-A1 inhibitor project, dose response (AID 449761)
Procedure, shortened: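 Incubation: 3 h compound at 37 °C, 1 h reagent at RT / System: Non-primed wild-type MEF cells / Signal: CaspaseGlo luminescence, reagent diluted 1:1 in 50 mM HEPES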

| SMILES | AC50 |
| --- | --- |
| C/C1=C\[C@@H](C)C/C=C/[C@H]2[C@@H]3O[C@]3(C)[C@@H](C)[C@H]3[C@H](Cc4c[nH]c5ccccc45)NC(=O)[C@]32C(=O)/C=C/C(=O)[C@@H]1O | 8.71 µM |
| Cc1cccc(C)c1NC(=O)C(Cl)C(=O)c1ccccc1 (stereo not given) | > 35 µM (inactive) |
| Cc1nn(Cc2c(Cl)cccc2Cl)c(C)c1NC(=O)c1cn(-c2ccccc2)nc1-c1ccccc1 | 16.6 µM |
| Cc1ccc(-c2nc(NC(=O)c3nn(C)cc3[N+](=O)[O-])sc2C)cc1C | 5.21 µM |
| CCc1nc(N=Nc2c(O)[nH]c3ccccc23)c2c3c(sc2n1)CCC3 | 18.2 µM |
| Cc1ccc(C=C2C(Cl)=C(Cl)C(Cl)=C2Cl)cc1 | 5.72 µM |
| Cc1cccc(Nc2nc(N)c([N+](=O)[O-])c(N3CCCC(C)C3)n2)c1 (stereo not given) | > 35 µM (inactive) |
| CCOc1ccc(NC(=S)NC(=O)/C=C/c2ccc(C)cc2)c([N+](=O)[O-])c1 | 21.7 µM |
| CCC(Sc1nc2cc3c(cc2c(=O)n1Cc1ccco1)OCO3)C(=O)Nc1cccc(OC)c1 (stereo not given) | > 35 µM (inactive) |
| COC(=O)c1ccc2c(c1)C(C)(C)C(/C=C/c1ccc(O)cc1)=[N+]2C | 14.2 µM |
| O=c1c(Cl)c(Cl)cnn1Cc1ccccc1Cl | > 35 µM (inactive) |
| COc1ccccc1C(=O)Nc1ccnn1C1CCN(Cc2cn(C)c3ccccc23)CC1 | > 35 µM (inactive) |
| COc1ccc(-c2cc3ccccc3oc2=O)cc1NC(=S)NC(=O)c1ccc2c(c1)OCCO2 | 5.96 µM |
| O=C(/C=C/c1ccc(F)cc1)NC(=S)Nc1ccccc1C(=O)NC1CCCCC1 | > 35 µM (inactive) |
| CCOC(=O)C1=C(c2ccccc2)O/C(=C(/C#N)C(F)(F)F)S1 | > 35 µM (inactive) |
| COc1cc(NC(=O)c2ccccc2)c(OC)cc1NC(=O)Cc1ccc(Br)cc1 | > 35 µM (inactive) |
| CCC1CCCCN1S(=O)(=O)c1ccc(NC(=O)c2nc(S(C)(=O)=O)ncc2Cl)cc1 (stereo not given) | 4.2 µM |
| Cc1nn(-c2ccccc2)c(C)c1/C=N/NC(=O)CSc1nc2ccccc2c(=O)n1-c1ccc(Br)cc1 | 36 µM |
| COc1cc(/C=C(/C#N)c2nc3ccccc3[nH]2)ccc1OCC(=O)Nc1ccccc1C(C)C | 7.53 µM |
| CCOC(=O)/C(=C\c1ccc([N+](=O)[O-])cc1)C(=O)c1cc(C(C)=O)c(Nc2ccccc2)s1 | 1.46 µM |
| CCOc1cc(/C=C2/C(=N)N3C=CSC3=NC2=O)ccc1OCCCOc1ccccc1C | 8.09 µM |
| CCOC(=O)N1C(=O)[C@@](c2ccc(Cl)cc2)(C(C)C)N1C(=O)OCC | > 35 µM (inactive) |
| Cc1ccc(N(Cc2cc(=O)[nH]c3ccccc23)C(=O)CCl)cc1 | > 35 µM (inactive) |
| COc1ccccc1-c1cc(C(F)(F)F)nc(S(=O)(=O)CCCC(=O)NC(C)C)n1 | 25.8 µM |

| SMILES | AC50 |
| --- | --- |
| CC(=O)[C@]1(O)Cc2c(O)c3c(c(O)c2[C@@H](O[C@H]2C[C@H](N)[C@H](O)[C@H](C)O2)C1)C(=O)c1ccccc1C3=O | > 35 µM (inactive) |
| CC(C)(C)c1ccc(C(=O)Nc2ccc(O)c3c(=O)cc(-c4cccc(Cl)c4)oc23)cc1 | > 35 µM (inactive) |
| O=[N+]([O-])/C=C/c1cn(Cc2ccc(Cl)cc2)c2ccccc12 | 18.4 µM |
| O=C1/C(=C\c2c(NCCOCCO)nc3ccccn3c2=O)SC(=S)N1Cc1ccco1 | > 35 µM (inactive) |
| CCCCCCCC/C=C\CCCCCCCC(=O)NCCc1ccc(O)c(O)c1 | 14 µM |
| Cc1c(CCOC(=O)c2ccc(N3CCOCC3)c([N+](=O)[O-])c2)sc[n+]1CC#N | > 35 µM (inactive) |
| C#CC(=O)N(c1cc(OC)ccc1OC)C(C(=O)NC1CCCC1)c1cccs1 (stereo not given) | > 35 µM (inactive) |
| O=S1(=O)CCOC[C@H](CC2CCCCC2)N1Cc1cccc(Cl)c1 | > 35 µM (inactive) |
| COc1ccc(N(C(=O)CCl)C(C(=O)NCCc2ccccc2)c2cccs2)cc1Cl (stereo not given) | 27.4 µM |
| O=C(NCc1ccccc1Br)c1cccc2c1C(=O)c1ccc(-c3ccc(OC(F)(F)F)cc3)cc1S2(=O)=O | > 35 µM (inactive) |
| CCc1nnc(NC(=O)c2nc(S(=O)(=O)Cc3ccccc3)ncc2Cl)s1 | > 35 µM (inactive) |
| COc1cccc(C(=O)C(C#N)=C(SC)SC)c1 | > 35 µM (inactive) |
| O=C(Nc1ccc(Cl)cc1Cl)c1cccc(N2C(=O)C=CC2=O)c1 | 35.8 µM |
| CCn1c(Cl)c(C=O)s/c1=N\S(=O)(=O)c1ccccc1 | > 35 µM (inactive) |
| CC(CCc1ccccc1)NC(=O)c1ccc(NC(=O)c2ccccc2)cc1 (stereo not given) | 27.7 µM |
| CC[C@H]1CN2CCc3cc(OC)c(OC)cc3[C@@H]2C[C@@H]1C[C@H]1NCCc2cc(OC)c(OC)cc21 | > 35 µM (inactive) |
| Cc1c(C=O)c(C=O)c(C)n1Cc1ccccc1 | > 35 µM (inactive) |
| Cc1ccc(CS(=O)(=O)c2ncc(Cl)c(C(=O)Nc3nnc(C(C)C)s3)n2)cc1 | > 35 µM (inactive) |
| CCOc1ccc(NCc2cccn2-c2nnc(N3CCC(C(=O)NCCCN4CC(C)CC(C)C4)CC3)s2)cc1 (stereo not given) | > 35 µM (inactive) |
| Cc1ccc(C)c(S(=O)(=O)NCC(=O)Nc2sc3c(c2C(N)=O)CCC(C)C3)c1 (stereo not given) | > 35 µM (inactive) |
| COc1ccc(NC(=O)C(=O)N/N=C\c2ccc(CNC(=O)C(=O)Nc3ccc(C)c(C)c3)o2)c(OC)c1 | 23.5 µM |
| Oc1[nH]c2ccc(Br)cc2c1N=NC(=S)Nc1ccc(F)cc1 | > 35 µM (inactive) |
| Cc1cc(C(=O)CCl)c(C)n1CCc1ccc(Cl)cc1 | > 35 µM (inactive) |
| N#Cc1c(C(F)(F)F)cc(-c2ccccc2)nc1SCC(=O)Nc1sc2c(c1C#N)CCC2 | > 35 µM (inactive) |

| SMILES | AC50 |
| --- | --- |
| Nc1c(C(=O)Nc2ccc(S(=O)(=O)N3CCCC3)cc2)sc2nc3ccc(OC(F)(F)F)cc3cc12 | 30.7 µM |
| Cc1ccc2c(c1)C(=O)C(=O)N2Cc1ccc(Br)cc1 | > 35 µM (inactive) |
| Cc1ccc(S(=O)(=O)c2nnn3c2nc(Nc2cccc(C)c2)c2ccccc23)cc1 | > 35 µM (inactive) |
| Cc1ccc(-c2nc(NC(=O)c3nn(C)cc3[N+](=O)[O-])sc2C)cc1 | 5.96 µM |
| COc1ccc2cc(C)c3nnc(SCC(=O)Nc4nc(-c5ccc(F)cc5)cs4)n3c2c1 | 26.2 µM |
| O=C(COc1ccc(/C=N/NC(=O)c2cc3ccccc3o2)cc1Cl)Nc1ccccc1 | 9.56 µM |
| CCCCC1CCC(C(=O)N(CC(C)C)c2c(N)n(Cc3ccccc3)c(=O)[nH]c2=O)CC1 (stereo not given) | 8 µM |
| COc1cc(/C=C(/C#N)C(=O)Nc2ccc(Cl)cc2)ccc1Oc1nc(Cl)ncc1F | > 35 µM (inactive) |
| COc1cc(NC(=O)c2ccc(C)cc2C)ccc1NC(=O)c1cc2ccccc2o1 | 30.4 µM |
| CC1CC(C)CN(C(=O)c2ccc(-c3ccc([N+](=O)[O-])cc3)o2)C1 (stereo not given) | > 35 µM (inactive) |
| COc1ccc(-c2oc(=O)c3cc(OC)c(OC)cc3c2/C=C/c2cccc([N+](=O)[O-])c2)cc1 | > 35 µM (inactive) |
| COc1ccc2c(-c3cc4ccc(OCc5ccc(F)cc5)cc4oc3=O)cc(=O)oc2c1 | 23.9 µM |
| Cc1cccc(NC(=O)CSc2nc(C)c(CC(=O)c3ccc(Br)cc3)c(C)c2C#N)c1C | > 35 µM (inactive) |
| COc1ccc(-c2ccc3c(c2)S(=O)(=O)c2cccc(C(=O)NCCOc4ccccc4)c2C3=O)cc1OC | > 35 µM (inactive) |
| CCc1ccc2nc(N(CCCN(C)C)C(=O)c3ccc(S(=O)(=O)N4CCc5ccccc5C4)cc3)sc2c1 | > 35 µM (inactive) |
| COc1cc(C2CC(c3cccs3)=NN2C(=O)CCl)ccc1OC(F)F (stereo not given) | 32.9 µM |
| Cc1cc(=O)[nH]c(SCC(=O)Nc2ccc(Br)cc2)c1C#N | > 35 µM (inactive) |
| CC(C)c1cccc(-c2ccc3c(c2)S(=O)(=O)c2cccc(C(=O)NC4CCCC4)c2C3=O)c1 | > 35 µM (inactive) |
| C=CC(=O)Nc1ccc(CN2C(=O)N(c3c(Cl)c(OC)cc(OC)c3Cl)Cc3cnc(NCCCCN(CC)CC)nc32)cc1 | > 35 µM (inactive) |
| CC1(C)C[C@H](O)[C@]2(CO)[C@H](O)C[C@]3(C)C(=CCC4[C@@]5(C)CC[C@H](O)C(C)(C)C5CC[C@]43C)[C@@H]2C1 (stereo not given in full) | > 35 µM (inactive) |
| O=[N+]([O-])/C=C/c1ccc2c(ccn2Cc2ccccc2)c1 | 12.6 µM |
| CCOC(=O)c1sc(NC(=O)CSc2nc(C)cc(C)c2C#N)c(C#N)c1C | > 35 µM (inactive) |
